# How the values were obtained:
# Rattus norvegicus [1] = assay: Effective dose against muscular incoordination in rats determined by rotarod test when administered peroral; assay type: functional
# How it was run: (§1)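 Male Olac Wistar rats (140–150 g), fed and watered ad libitum, in groups of five, dosed orally (water solution or 0.5% carboxymethylcellulose suspension). Tested at 1 and 2 h on a horizontal rod rotating at 2 rpm, 32 mm diameter, with a 30 s cutoff.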
# [2] = molecular target: Muscarinic acetylcholine receptor; assay: Inhibitory activity against Muscarinic acetylcholine receptor in male olac rat brain, using [3H]-QNB as the radioligand
# Mus musculus [3] = assay: Effective dose required to evoke catalepsy in mouse when administered perorally; assay type: functional
# How it was run: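 CFW mice (21–23 g), groups of three, oral dosing in water or 0.5% carboxymethylcellulose. Scored at 0.25, 2.5 and 5.0 h for holding one hind limb on a 2 cm rubber bung and staying on a vertical grid. EDmin is the dose below which no catalepsy occurred at any time.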
# D(2) dopamine receptor [4] = molecular target: T1, D(2) dopamine receptor (Bos taurus, UniProt P20288); assay: Inhibitory activity Dopamine receptor D2 in calf caudate tissue, using [3H]spiperone as the radioligand
# T1 sequence (P20288 whole entry): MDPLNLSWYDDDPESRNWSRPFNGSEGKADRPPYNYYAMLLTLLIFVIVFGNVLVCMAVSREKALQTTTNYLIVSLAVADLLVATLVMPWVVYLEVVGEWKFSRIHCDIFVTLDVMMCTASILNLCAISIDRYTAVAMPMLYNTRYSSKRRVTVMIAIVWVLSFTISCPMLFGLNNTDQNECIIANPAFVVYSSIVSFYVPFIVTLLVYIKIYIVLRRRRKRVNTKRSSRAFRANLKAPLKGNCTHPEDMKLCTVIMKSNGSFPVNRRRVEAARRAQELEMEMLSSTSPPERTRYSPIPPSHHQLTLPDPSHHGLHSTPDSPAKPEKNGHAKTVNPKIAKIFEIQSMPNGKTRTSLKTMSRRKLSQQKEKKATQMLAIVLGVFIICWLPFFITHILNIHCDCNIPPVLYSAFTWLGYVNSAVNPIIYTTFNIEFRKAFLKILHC
# Rattus norvegicus [5] = species on record: Rattus norvegicus; assay: Inhibition of conditioned avoidance response in rats, peroral dose; assay type: functional
# Mus musculus [6] = assay: Effective dose required to produce hypothermia in mouse when administered peroral; assay type: functional
# How it was run: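 Rectal temperature recorded in groups of three CFW mice (21–23 g) at 0.25, 2.5 and 5.0 h after oral compound (water or 0.5% carboxymethylcellulose). Changes in group mean temperature from the initial mean were summed over the three times. Hypothermia was taken as a summed mean fall >4 °C.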
# [7] = molecular target: Muscarinic acetylcholine receptor; assay: Inhibitory activity against muscarinic cholinergic receptors in male olac rat brain, using [3H]QNB as the radioligand
# D(2) dopamine receptor [8] = molecular target: T1, D(2) dopamine receptor; assay: Inhibitory activity against dopamine receptor D2 in calf caudate tissue using [3H]spiperone
# D(2) dopamine receptor [9] = molecular target: T1, D(2) dopamine receptor; assay: Inhibitory activity against Dopamine receptor D2 in calf caudate tissue, using [3H]spiperone as the radioligand
# Rattus norvegicus [10] = assay: Effective dose against muscular incoordination in rats determined by rotarod test when administered perorally; assay type: functional; how it was run: as §1
# Rattus norvegicus [11] = assay: Effective dose against muscular in coordination in rats determined by rotarod test when administered peroral; assay type: functional
# How it was run: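 Male Olac Wistar rats (140–150 g), fed and watered ad libitum, groups of five; compound in distilled water or 0.5% carboxymethylcellulose given orally. Tested at 1 and 2 h on horizontal rod rotating at 2 rpm (32 mm diameter), time on rod recorded up to 30 s.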
IC50 [2] [nM],IC50 (D(2) dopamine receptor [4]) [nM],IC50 [7] [nM],IC50 (D(2) dopamine receptor [8]) [nM],IC50 (D(2) dopamine receptor [9]) [nM],Structure (SMILES),EDmin (Rattus norvegicus [1]) [mg/kg],EDmin (Mus musculus [3]) [mg/kg],EDmin (Rattus norvegicus [5]) [mg/kg],EDmin (Mus musculus [6]) [mg/kg],EDmin (Rattus norvegicus [10]) [mg/kg],EDmin (Rattus norvegicus [11]) [mg/kg]
4000,300,,,,CN1CCN(C2=Nc3cc(Br)ccc3Nc3nn(C)nc32)CC1,5,12.5,5,12.5,,
,,> 1000,180,,CCn1nc2c(n1)C(N1CCN(C)CC1)=Nc1cc(F)ccc1N2,10,12.5,5,12.5,,
,,2400,67,,CCn1nc2c(n1)C(N1CCN(C)CC1)=Nc1cc(Cl)ccc1N2,>5,12.5,5,12.5,,
> 1000,,,,840,CN1CCN(C2=Nc3cc(F)ccc3Nc3nn(C)nc32)CC1,,25,5,12.5,20,
,,> 1000,1420,,CN1CCN(C2=Nc3ccccc3Nc3nn(C)nc32)CC1,,25,5,25,>50,
2600,,,,210,CN1CCN(C2=Nc3cc(Cl)ccc3Nc3nn(C)nc32)CC1,>10,12.5,4,6,,
,,61000,> 10000,,CCn1cnc2c1Nc1ccc(F)cc1N=C2N1CCN(C)CC1,>50,>200,>50,>200,,
,,,,> 10000,CN1CCN(C2=Nc3ccccc3Nc3c2nnn3C)CC1,,,>50,,,
> 1000,,,,1100,CN1CCN(C2=Nc3cc(C(F)(F)F)ccc3Nc3nn(C)nc32)CC1,25,50,>25,50,,
,,> 1000,> 10000,,Cc1nc2c(n1C)C(N1CCN(C)CC1)=Nc1cc(F)ccc1N2,>50,>200,>50,50,,
,,> 100000,> 10000,,CN1CCN(C2=Nc3cc(F)ccc3Nc3c2ncn3C2CCCCC2)CC1,>50,>400,>50,200,,
,,> 1000,> 10000,,CN1CCN(C2=Nc3cc(F)ccc3Nc3ncn(C)c32)CC1,40,100,>20,25,,
,,80,,,Cc1cc2c(s1)Nc1ccc(F)cc1N=C2N1CCN(C)CC1 [FLUMEZAPINE],10,6.25,5,1.6,,
,,,,9200,CN1CCN(C2=Nc3cc(Cl)c(Cl)cc3Nc3ncccc32)CC1,,50,,100,,
,,122000,> 100000,,CN1CCN(C2=Nc3cc(F)ccc3Nc3c2ncn3C)CC1,>50,>400,>50,>400,,
> 1000,,,,2300,CN1CCN(C2=Nc3cc(Cl)c(Cl)cc3Nc3nn(C)nc32)CC1,>50,100,>20,50,,
,,,,,CN1CCN(C2=Nc3cc(Cl)ccc3Nc3ccccc32)CC1 [CLOZAPINE],,100,30,50,,40

Structure (SMILES),IC50 [2] [nM],IC50 (D(2) dopamine receptor [4]) [nM],IC50 [7] [nM],IC50 (D(2) dopamine receptor [8]) [nM],IC50 (D(2) dopamine receptor [9]) [nM],EDmin (Rattus norvegicus [1]) [mg/kg],EDmin (Mus musculus [3]) [mg/kg],EDmin (Rattus norvegicus [5]) [mg/kg],EDmin (Mus musculus [6]) [mg/kg],EDmin (Rattus norvegicus [10]) [mg/kg],EDmin (Rattus norvegicus [11]) [mg/kg]
CN1CCN(C2=Nc3ccccc3Nc3ncccc32)CC1,,,,,> 10000,,,,100,,

# Reference: ChEMBL document CHEMBL1124358, “Synthesis and pharmacological evaluation of CNS activities of [1,2,3]triazolo[4,5-b][1,5]-, imidazolo[4,5-b][1,5]-, and pyrido[2,3-b][1,5]benzodiazepines. 10-Piperazinyl-4H-1,2,3-triazolo[4,5-b][1,5]benzodiazepines with neuroleptic activity” (J Med Chem, 1989)
